The source made the active and inactive calls. The calls are words filed in the database; no cut-off is given here.
Key:
MM1.S = test: Antiproliferative activity against human MM1S cells after 72 hrs by MTS assay; type: functional, cell-based
MV4-11 = test: Antiproliferative activity against human MV4-11 cells after 72 hrs by MTS assay; type: functional, cell-based; details: MV4-11, 72 h
[1] = biological target: T1, Proteasome Macropain subunit MB1 (Homo sapiens, UniProt P28074); test: Inhibition of human 20S proteasome chymotrypsin-like activity using Suc-Leu-Leu-Val-Tyr-AMC as substrate pretreated for 15 mins followed by substrate addition by fluorescence assay
T1 sequence (P28074 whole entry): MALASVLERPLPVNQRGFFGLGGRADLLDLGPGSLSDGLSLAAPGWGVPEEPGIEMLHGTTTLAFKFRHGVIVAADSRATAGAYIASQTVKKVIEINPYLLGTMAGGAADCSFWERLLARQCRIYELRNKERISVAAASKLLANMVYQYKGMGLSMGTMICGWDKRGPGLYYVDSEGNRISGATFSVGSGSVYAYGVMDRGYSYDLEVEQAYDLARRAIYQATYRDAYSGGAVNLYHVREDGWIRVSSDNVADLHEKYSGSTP

RPMI-8226 = test: Antiproliferative activity against human RPMI8226 cells after 72 hrs by MTS assay; type: functional, cell-based; details: RPMI-8226, 72 h
[2] = Metabolic stability in mouse liver microsomes assessed as parent compound remaining at 100 uM after 5 mins by LC-MS/MS analysis; type: ADME, Microsome; details: read-out: Stability
[3] = Oral bioavailability in ICR mouse at 25 mg/kg via gavage by LC-MS/MS analysis; type: ADME, organism-based; details: in vivo
[4] = Volume of distribution at steady state in ICR mouse at 5 mg/kg, iv by LC-MS/MS analysis; type: ADME, organism-based; details: in vivo, read-out: Vdss
[5] = AUC (0 to t) in ICR mouse at 5 mg/kg, iv after 1 hr by LC-MS/MS analysis; type: ADME, organism-based; design: time < 1 hr, dose 5 mg/kg, route intravenous; details: in vivo
[6] = Half life in ICR mouse at 5 mg/kg, iv by LC-MS/MS analysis; type: ADME, organism-based; details: in vivo
Mus musculus = test: In vivo inhibition of 20S proteasome chymotrypsin-like activity in Balb/c mouse blood at 30 mg/kg, po measured at 2 to 24 hrs post dose using LLVY-AMC as substrate by fluorescence assay; type: functional, organism-based
Method in brief: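 BALB/c mice dosed orally in 0.5% CMC-Na vehicle. Blood was sampled at 2 and 24 h after dosing for proteasome chymotrypsin-like activity.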

[7] = Tmax in ICR mouse at 25 mg/kg, po via gavage by LC-MS/MS analysis; type: ADME, organism-based; details: in vivo
[8] = Clearance in ICR mouse at 5 mg/kg, iv by LC-MS/MS analysis; type: ADME, organism-based; details: in vivo
[9] = Cmax in ICR mouse at 25 mg/kg, po via gavage by LC-MS/MS analysis; type: ADME, organism-based; design: dose 25 mg/kg, route oral; details: in vivo
[10] = Metabolic stability in mouse liver microsomes assessed as parent compound remaining at 100 uM after 30 mins by LC-MS/MS analysis; type: ADME, Microsome; details: read-out: Stability
Method in brief: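 After the microsomal incubation, the clear supernatant was analysed by ESI LC-MS. The read-out was the relative peak area of each parent compound.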

[11] = AUC (0 to t) in ICR mouse at 25 mg/kg, po via gavage after 1 hr by LC-MS/MS analysis; type: ADME, organism-based; design: time < 1 hr, dose 25 mg/kg, route oral; details: in vivo

Row | SMILES | IC50 (MM1.S) [nM] | IC50 (MV4-11) [nM] | IC50 [1] [nM] | IC50 (RPMI-8226) [nM] | other results
1 | COC[C@@H]1NC(=O)c2ccccc2OCCCCCCC[C@@H](C(=O)N[C@@H](Cc2ccccc2)C(=O)[C@@]2(C)CO2)NC1=O | 32 | 66 | 14 | 73 | –
2 | COC[C@@H]1NC(=O)c2ccc(OC)cc2OCCCCCCOC[C@@H](C(=O)N[C@@H](Cc2ccccc2)C(=O)[C@@]2(C)CO2)NC1=O | 43 | – | 253 | > 100 | –
3 | COC[C@@H]1NC(=O)c2sc(C)nc2OCCCCCCOC[C@@H](C(=O)N[C@@H](Cc2ccccc2)C(=O)[C@@]2(C)CO2)NC1=O | 65 | 36 | 392 | > 100 | –
4 | COC[C@@H]1NC(=O)c2ccccc2OCCCCOC[C@@H](C(=O)N[C@@H](Cc2ccccc2)C(=O)[C@@]2(C)CO2)NC1=O | 65 | 49 | 36 | > 100 | –
5 | COC[C@@H]1NC(=O)[C@@H]2CCCN2C(=O)CCCCCOC[C@@H](C(=O)N[C@@H](Cc2ccccc2)C(=O)[C@@]2(C)CO2)NC1=O | 172 | 421 | 352 | 350 | –
6 | COC[C@@H]1NC(=O)c2ccccc2OCCCCCCCCOC[C@@H](C(=O)N[C@@H](Cc2ccccc2)C(=O)[C@@]2(C)CO2)NC1=O | – | – | 346 | – | –
7 | COC[C@@H]1NC(=O)c2cccc(OC)c2OCCCCCCOC[C@@H](C(=O)N[C@@H](Cc2ccccc2)C(=O)[C@@]2(C)CO2)NC1=O | 3 | 6 | 4 | 5 | remaining at 5 min, 100 µM [2]: < 5%
8 | COC[C@@H]1NC(=O)c2ccccc2OCCCCCCCOC[C@@H](C(=O)N[C@@H](Cc2ccccc2)C(=O)[C@@]2(C)CO2)NC1=O | 78 | 39 | 63 | > 100 | –
9 | COC[C@H](NC(=O)c1cnc(C)s1)C(=O)N[C@@H](COC)C(=O)N[C@@H](Cc1ccccc1)C(=O)[C@@]1(C)CO1 [OPROZOMIB] | 9 | 28 | – | 19 | bioavailability [3]: 5.61%; Vd [4]: 0.51 L/kg; AUC(0-t) at 1 h [5]: 506 ng·h/mL; half-life [6]: 2.4 min; inhibition (Mus musculus): Active; Tmax [7]: 13.2 min; clearance [8]: 164 mL/min/kg; Cmax [9]: 261 ng/mL; remaining at 0.5 h, 100 µM [10]: 60%; AUC(0-t) at 1 h [11]: 142 ng·h/mL
10 | COC[C@@H]1NC(=O)c2cnn(C)c2CCCCCCOC[C@@H](C(=O)N[C@@H](Cc2ccccc2)C(=O)[C@@]2(C)CO2)NC1=O | 2 | 3 | 20 | 3 | remaining at 0.5 h, 100 µM [10]: 48%
11 | COC[C@@H]1NC(=O)c2ccc(C)cc2OCCCCCCOC[C@@H](C(=O)N[C@@H](Cc2ccccc2)C(=O)[C@@]2(C)CO2)NC1=O | 53 | – | 162 | > 100 | –
12 | COC[C@@H]1NC(=O)c2ccccc2OCCOCCOC[C@@H](C(=O)N[C@@H](Cc2ccccc2)C(=O)[C@@]2(C)CO2)NC1=O | 12 | 33 | 116 | 55 | –
13 | COC[C@@H]1NC(=O)c2cccc(c2)OCCCCCCCCOC[C@@H](C(=O)N[C@@H](Cc2ccccc2)C(=O)[C@@]2(C)CO2)NC1=O | 11 | – | 51 | 32 | –
14 | COC[C@@H]1NC(=O)c2cccn2CCCCCCOC[C@@H](C(=O)N[C@@H](Cc2ccccc2)C(=O)[C@@]2(C)CO2)NC1=O | 4 | 11 | 14 | 13 | remaining at 5 min, 100 µM [2]: < 5%
15 | COC[C@@H]1NC(=O)c2ccccc2OCCOCCOCCOC[C@@H](C(=O)N[C@@H](Cc2ccccc2)C(=O)[C@@]2(C)CO2)NC1=O | 43 | 130 | 370 | 82 | –
16 | COC[C@@H]1NC(=O)c2cccc(F)c2OCCCCCCOC[C@@H](C(=O)N[C@@H](Cc2ccccc2)C(=O)[C@@]2(C)CO2)NC1=O | 3 | 9 | 25 | 10 | –
17 | COC[C@@H]1NC(=O)c2cnn(C)c2OCCCCCCOC[C@@H](C(=O)N[C@@H](Cc2ccccc2)C(=O)[C@@]2(C)CO2)NC1=O | 6 | 4 | 32 | 20 | remaining at 0.5 h, 100 µM [10]: 63%
18 | COC[C@@H]1NC(=O)c2ncccc2OCCCCCCOC[C@@H](C(=O)N[C@@H](Cc2ccccc2)C(=O)[C@@]2(C)CO2)NC1=O | 37 | – | 248 | > 100 | –
19 | COC[C@@H]1NC(=O)c2ccnn2CCCCCCCOC[C@@H](C(=O)N[C@@H](Cc2ccccc2)C(=O)[C@@]2(C)CO2)NC1=O | 2 | 5 | 25 | 5 | –
20 | COC[C@@H]1NC(=O)c2sccc2OCCCCCCOC[C@@H](C(=O)N[C@@H](Cc2ccccc2)C(=O)[C@@]2(C)CO2)NC1=O | 63 | 131 | 257 | 128 | –
21 | COC[C@@H]1NC(=O)c2cc(Cl)ccc2OCCCCCCOC[C@@H](C(=O)N[C@@H](Cc2ccccc2)C(=O)[C@@]2(C)CO2)NC1=O | – | – | 436 | – | remaining at 5 min, 100 µM [2]: < 5%
22 | COC[C@@H]1NC(=O)c2cccnc2OCCCCCCOC[C@@H](C(=O)N[C@@H](Cc2ccccc2)C(=O)[C@@]2(C)CO2)NC1=O | – | – | 232 | – | –
23 | COC[C@@H]1NC(=O)c2nccn2CCCCCCCOC[C@@H](C(=O)N[C@@H](Cc2ccccc2)C(=O)[C@@]2(C)CO2)NC1=O | 2 | 5 | 37 | 5 | –
24 | COC[C@@H]1NC(=O)c2ccccc2OCCCCCCCC[C@@H](C(=O)N[C@@H](Cc2ccccc2)C(=O)[C@@]2(C)CO2)NC1=O | 137 | 72 | 35 | 120 | –
25 | COC[C@@H]1NC(=O)c2ccc(F)cc2OCCCCCCOC[C@@H](C(=O)N[C@@H](Cc2ccccc2)C(=O)[C@@]2(C)CO2)NC1=O | 69 | – | 205 | > 100 | –
26 | COC[C@@H]1NC(=O)c2ccc(Cl)cc2OCCCCCCOC[C@@H](C(=O)N[C@@H](Cc2ccccc2)C(=O)[C@@]2(C)CO2)NC1=O | 43 | 26 | 100 | > 100 | –
27 | COC[C@@H]1NC(=O)c2ccccc2OCCCCCCCCCOC[C@@H](C(=O)N[C@@H](Cc2ccccc2)C(=O)[C@@]2(C)CO2)NC1=O | – | – | 460 | – | –
28 | COC[C@@H]1NC(=O)c2ccccc2OCCCCCOC[C@@H](C(=O)N[C@@H](Cc2ccccc2)C(=O)[C@@]2(C)CO2)NC1=O | 29 | 13 | 21 | 74 | –
